Test results from ChEMBL document CHEMBL4043170, “1-Acetyl-5-phenyl-1H-pyrrol-3-ylacetate: An aldose reductase inhibitor for the treatment of diabetic nephropathy” (Bioorg Med Chem Lett, 2017).
Calls of active or inactive are those of the source. The rule behind the calls is not given here.

Experiments:
[1] = target: Aldo-keto reductase family 1 member B1 (Rattus norvegicus, UniProt P07943); experiment: Inhibition of AR in Sprague-Dawley rat lens using DL-glyceraldehyde as substrate by spectrophotometric analysis
Summary of the method: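 Inhibition is expressed relative to uninhibited enzyme activity, set as 100%. For the kinetic study, DL-glyceraldehyde was used at 0.083, 0.125, 0.25 and 1.0 mM. […] Results were analysed by Lineweaver-Burk double-reciprocal plots of 1/V against 1/S.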

Rattus norvegicus [2] = experiment: Antidiabetic activity in STZ-induced diabetic nephropathy Wistar rat model assessed as increase in total antioxidant capacity at 40 to 160 mg/kg administered daily for 8 weeks measured up to 8 weeks by ELISA; assay type: functional, organism-based
Summary of the method: (§1)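 Male Wistar rats (300±50 g), adapted under specific pathogen-free conditions with free access to food and water. STZ diabetic nephropathy counted if blood glucose ≥13.88 mM with raised urinary microalbumin. Groups: saline, untreated DN, 40, 80 or 160 mg/kg, and reference inhibitor 100 mg/kg. Dosed daily for eight weeks. Urine and blood sampled at weeks 2, 4, 6 and 8. Mean ± SD, n = 8.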

HBZY-1 [3] = experiment: Downregulation of collagen 4 levels in rat HBZY-1 cells at 0.3 to 0.9 uM by Western blot analysis; assay type: functional, cell-based
Rattus norvegicus [4] = experiment: Antidiabetic activity in STZ-induced diabetic nephropathy Wistar rat model assessed as increase in catalase level at 40 to 160 mg/kg administered daily for 8 weeks measured up to 8 weeks by ELISA; assay type: functional, organism-based; summary of the method: as §1
HBZY-1 [5] = experiment: Cytoprotective activity against HG-induced cell death in rat HBZY-1 cells assessed as […] by measuring early apoptotic cells at 0.3 uM by Annexin V-FITC/propidium iodide staining-based flow cytometric analysis (reference value: 8.13%); assay type: functional
HBZY-1 [6] = experiment: Cytoprotective activity against HG-induced cell death in rat HBZY-1 cells assessed as increase in apoptosis by measuring late apoptotic cells at 0.9 uM by Annexin V-FITC/propidium iodide staining-based flow cytometric analysis (reference value: 18.81%); assay type: functional
[7] = target: Aldo-keto reductase family 1 member B1 (Homo sapiens) (UniProt P15121); experiment: Uncompetitive inhibition of recombinant human AR at 60 to 140 nM in presence of various concentrations of DL-glyceraldehyde by Lineweaver-Burk plot analysis
Rattus norvegicus [8] = experiment: Antidiabetic activity in STZ-induced diabetic nephropathy Wistar rat model assessed as decrease in collagen 4 level at 40 to 160 mg/kg administered daily for 8 weeks measured up to 8 weeks by ELISA
HBZY-1 [9] = experiment: Cytoprotective activity against HG-induced cell death in rat HBZY-1 cells at 0.3 to 0.9 uM after 24 to 96 hrs by MTT assay; assay type: functional, cell-based
Rattus norvegicus [10] = experiment: Antidiabetic activity in STZ-induced diabetic nephropathy Wistar rat model assessed as decrease in laminin level at 40 to 160 mg/kg administered daily for 8 weeks measured up to 8 weeks by ELISA
HBZY-1 [11] = experiment: Cytoprotective activity against HG-induced cell death in rat HBZY-1 cells assessed as […] at 0.9 uM by Annexin V-FITC/propidium iodide staining-based flow cytometric analysis (reference value: 2.83); assay type: functional
Rattus norvegicus [12] = experiment: Antidiabetic activity in STZ-induced diabetic nephropathy Wistar rat model assessed as reduction in urinary microalbumin level at 40 to 160 mg/kg administered daily for 8 weeks measured up to 8 weeks by ELISA; assay type: functional, organism-based; summary of the method: as §1
HBZY-1 [13] = experiment: Cytoprotective activity against HG-induced cell death in rat HBZY-1 cells assessed as […] by measuring late apoptotic cells at 0.3 uM by Annexin V-FITC/propidium iodide staining-based flow cytometric analysis (reference value: 18.81%); assay type: functional
HBZY-1 [14] = experiment: Cytoprotective activity against HG-induced cell death in rat HBZY-1 cells assessed as […] at 0.3 to 0.9 uM by Hoechst staining-based analysis; assay type: functional
Summary of the method: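 HBZY-1 rat mesangial cells grown in low-glucose DMEM (5.56 mM) with 10% FBS at 37°C and 5% CO2. Pretreated, then exposed to 33 mM glucose. 1×10^4 cells seeded per well, fixed in 70% ethanol for 20 min at room temperature, and stained with Hoechst for 5 min. Imaged by fluorescence microscopy at 400×.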

HBZY-1 [15] = experiment: Downregulation of laminin levels in rat HBZY-1 cells at 0.3 to 0.9 uM by Western blot analysis; assay type: functional, cell-based
Rattus norvegicus [16] = experiment: Antidiabetic activity in STZ-induced diabetic nephropathy Wistar rat model assessed as reduction in blood glucose level at 40 to 160 mg/kg administered daily for 8 weeks measured up to 8 weeks by ELISA; assay type: functional, organism-based; summary of the method: as §1
Rattus norvegicus [17] = experiment: Antidiabetic activity in STZ-induced diabetic nephropathy Wistar rat model assessed as increase in total superoxide dismutase level at 40 to 160 mg/kg administered daily for 8 weeks measured up to 8 weeks by ELISA; assay type: functional, organism-based; summary of the method: as §1
Rattus norvegicus [18] = experiment: Antidiabetic activity in STZ-induced diabetic nephropathy Wistar rat model assessed as increase in glutathione level at 40 to 160 mg/kg administered daily for 8 weeks measured up to 8 weeks by ELISA; assay type: functional, organism-based; summary of the method: as §1
HBZY-1 [19] = experiment: Cytoprotective activity against HG-induced cell death in rat HBZY-1 cells assessed as […] by measuring early apoptotic cells at 0.6 uM by Annexin V-FITC/propidium iodide staining-based flow cytometric analysis (reference value: 8.13%); assay type: functional
HBZY-1 [20] = experiment: Cytoprotective activity against HG-induced cell death in rat HBZY-1 cells assessed as increase in apoptosis by measuring late apoptotic cells at 0.6 uM by Annexin V-FITC/propidium iodide staining-based flow cytometric analysis (reference value: 18.81%); assay type: functional
HBZY-1 [21] = experiment: Cytoprotective activity against HG-induced cell death in rat HBZY-1 cells assessed as […] by measuring early apoptotic cells at 0.9 uM by Annexin V-FITC/propidium iodide staining-based flow cytometric analysis (reference value: 8.13%); assay type: functional
HBZY-1 [22] = experiment: Cytoprotective activity against HG-induced cell death in rat HBZY-1 cells assessed as […] at 0.6 uM by Annexin V-FITC/propidium iodide staining-based flow cytometric analysis (reference value: 2.83); assay type: functional
HBZY-1 [23] = experiment: Cytoprotective activity against HG-induced cell death in rat HBZY-1 cells at 0.9 uM after 24 to 96 hrs by MTT assay; assay type: functional, cell-based
HBZY-1 [24] = experiment: Cytoprotective activity against HG-induced cell death in rat HBZY-1 cells assessed as […] at 0.3 uM by Annexin V-FITC/propidium iodide staining-based flow cytometric analysis (reference value: 2.83); assay type: functional
Rattus norvegicus [25] = experiment: Protection against […] in Wistar rat model assessed as reduction in glomerular mesangial hyperplasia at 40 to 160 mg/kg administered daily for 8 weeks measured after 8 weeks by hematoxylin/eosin dye-based analysis; assay type: functional, organism-based; summary of the method: as §1
HBZY-1 [26] = experiment: Cytoprotective activity against HG-induced cell death in rat HBZY-1 cells assessed as […] by measuring early apoptotic cells at 10 uM by Annexin V-FITC/propidium iodide staining-based flow cytometric analysis (reference value: 8.13%); assay type: functional
HBZY-1 [27] = experiment: Cytoprotective activity against HG-induced cell death in rat HBZY-1 cells assessed as increase in apoptosis by measuring late apoptotic cells at 10 uM by Annexin V-FITC/propidium iodide staining-based flow cytometric analysis (reference value: 18.18%); assay type: functional

SMILES: CC(=O)Oc1cc(-c2ccccc2)n(C(C)=O)c1
- IC50 [1]: 22.3 nM
- Activity (Rattus norvegicus [2]): Active
- Activity (HBZY-1 [3]): Active
- Activity (Rattus norvegicus [4]): Active
- Activity (HBZY-1 [5]): 8.18%
- Activity (HBZY-1 [6]): 8.45%
- inhibition [7]: Active
- Activity (Rattus norvegicus [8]): Active
- Activity (HBZY-1 [9]): Active
- Activity (Rattus norvegicus [10]): Active
- fold change (FC) (HBZY-1 [11]): 1.93
- Activity (Rattus norvegicus [12]): Active
- Activity (HBZY-1 [13]): 13.67%
- Activity (HBZY-1 [14]): Active
- Activity (HBZY-1 [15]): Active
- Activity (Rattus norvegicus [16]): Active
- Activity (Rattus norvegicus [17]): Active
- Activity (Rattus norvegicus [18]): Active
- Activity (HBZY-1 [19]): 5.66%
- Activity (HBZY-1 [20]): 10.31%
- Activity (HBZY-1 [21]): 9.97%
- fold change (FC) (HBZY-1 [22]): 2.07
- Activity (HBZY-1 [23]): Active
- fold change (FC) (HBZY-1 [24]): 2.29
- Activity (Rattus norvegicus [25]): Active

SMILES: CC(/C=C1\SC(=S)N(CC(=O)O)C1=O)=C\c1ccccc1
- Activity (HBZY-1 [3]): Active
- Activity (HBZY-1 [26]): 8.98%
- Activity (HBZY-1 [27]): 8.31%
- fold change (FC) (HBZY-1 [11]): 1.81
- Activity (HBZY-1 [15]): Active
